Results taken from ChEMBL document CHEMBL1125798, “Synthesis and biological activity of a series of diaryl-substituted alpha-cyano-beta-hydroxypropenamides, a new class of anthelmintic agents” (1991).

Columns and labels:
Type in all cases: functional
Rodentolepis nana [1] = test: Anthelmintic activity against mice infected with parasite Hymenolepis nana at a dose of 125 ppm (in feed)
Procedure, shortened: (§1)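 Compound was given in feed ad libitum from 24 h postinfection for 18 days, four mice per group. On day 19, N. dubius were counted in the duodenum and H. nana in the ileum. Result is % reduction of mean worm burden vs untreated control; ≤25% was recorded as 0.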

[2] = tested on: Heligmosomoides polygyrus; test: Anthelmintic activity against mice, infected with parasite Nematospiroides dubius, at a dose of 125 (ppm in feed); procedure, shortened: as §1
Rodentolepis nana [3] = test: The compound was tested for anthelmintic activity against mice, infected with parasite Hymenolepis nana at a dose of 250(ppm in feed); procedure, shortened: as §1
[4] = tested on: Heligmosomoides polygyrus; test: Anthelmintic activity against mice, infected with parasite Nematospiroides dubius, at a dose of 250(ppm in feed); procedure, shortened: as §1
Ovis aries [5] = test: Anthelmintic activity against sheep, infected with Haemonchus contortus, at a dose of 30 mg/kg.
Procedure, shortened: (§2)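 Merino ewes and wethers (12-15 months, 25-35 kg) received L3 intraruminally on day 0. Susceptible strains: H. contortus 6000, O. circumcincta 8000, T. colubriformis 8000. Benzimidazole-resistant strains: 8000, 9000, 9000. Animals were allocated by day-27 fecal egg count (n = 4-7) and given a single intraruminal dose in 0.5% carboxymethylcellulose saline. Adult worms in abomasum and small intestine were counted on day 35. Result is mean % reduction vs untreated controls.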

Ovis aries [6] = test: Anthelmintic activity against sheep, infected with Ostertagia circumcincta, at a dose of 30 mg/kg.; procedure, shortened: as §2
Ovis aries [7] = test: Anthelmintic activity against sheep, infected with Trichostrongylus colubriformis, at a dose of 30 mg/kg.; procedure, shortened: as §2
Rodentolepis nana [8] = test: Anthelmintic activity against mice infected with parasite Hymenolepis nana at a dose of 62(ppm in feed).; procedure, shortened: as §1
[9] = tested on: Heligmosomoides polygyrus; test: Anthelmintic activity against mice infected with parasite Nematospiroides dubius, at a dose of 62(ppm in feed).; procedure, shortened: as §1
Rodentolepis nana [10] = test: The compound was tested for anthelmintic activity against mice, infected with parasite Hymenolepis nana at a dose of 500(ppm in feed); procedure, shortened: as §1
[11] = tested on: Heligmosomoides polygyrus; test: Anthelmintic activity against mice, infected with parasite Nematospiroides dubius, at a dose of 500(ppm in feed); procedure, shortened: as §1
Rodentolepis nana [12] = test: The compound was tested for anthelmintic activity against mice, infected with parasite Hymenolepis nana at a dose of 31(ppm in feed); procedure, shortened: as §1
[13] = tested on: Heligmosomoides polygyrus; test: Anthelmintic activity against mice, infected with parasite Nematospiroides dubius, at a dose of 31(ppm in feed); procedure, shortened: as §1
[14] = tested on: Heligmosomoides polygyrus; test: Anthelmintic activity against mice, infected with parasite Nematospiroides dubius, at a dose of 62(ppm in feed); procedure, shortened: as §1

SMILES	Reduction (Rodentolepis nana [1]) [%]	Reduction [2] [%]	Reduction (Rodentolepis nana [8]) [%]	Reduction [9] [%]	other results
N#C/C(C(=O)Nc1ccc(Cl)c(Cl)c1)=C(/O)c1ccc(Cl)cc1	47	57	–	–	–
N#C/C(C(=O)Nc1ccc(C(F)(F)F)cc1)=C(/O)Cc1ccc(C(F)(F)F)cc1	0	35	–	–	Reduction (Rodentolepis nana [3]): 0%; Reduction [4]: 90%; Reduction (Ovis aries [5]): 78%; Reduction (Ovis aries [6]): 0%; Reduction (Ovis aries [7]): 0%
N#C/C(C(=O)Nc1ccc(C(F)(F)F)cc1)=C(/O)c1ccc(Cl)c(Cl)c1	0	95	0	0	–
N#C/C(C(=O)Nc1ccccc1C(F)(F)F)=C(/O)c1ccc(C(F)(F)F)cc1	0	0	–	–	–
N#C/C(C(=O)c1ccc(C(F)(F)F)cc1)=C(/S)Nc1ccc(C(F)(F)F)cc1	0	0	–	–	Reduction (Rodentolepis nana [3]): 90%; Reduction [4]: 100%
COc1ccc(NC(=O)/C(C#N)=C(\O)c2ccc(C(F)(F)F)cc2)cc1	0	0	–	–	–
N#CSc1ccc(NC(=O)/C(C#N)=C(\O)c2ccc(C(F)(F)F)cc2)cc1	0	0	–	–	–
N#C/C(C(=O)Nc1ccc(Oc2ccc(Cl)cc2)c(Cl)c1)=C(/O)c1ccc(C(F)(F)F)cc1	0	0	–	–	Reduction (Rodentolepis nana [10]): 83%; Reduction (Ovis aries [5]): 0%; Reduction (Ovis aries [6]): 0%; Reduction (Ovis aries [7]): 0%; Reduction [11]: 100%
N#C/C(C(=O)Nc1ccc(OC(F)(F)F)cc1)=C(/O)c1ccc(OC(F)(F)F)cc1	–	–	56	100	Reduction (Rodentolepis nana [12]): 0%; Reduction [13]: 39%
N#C/C(C(=O)Nc1ccc(Br)cc1)=C(/O)c1ccc(Br)cc1	0	100	0	29	–
N#C/C(C(=O)Nc1ccc(C(F)(F)F)cc1)=C(/O)c1ccc(I)cc1	89	97	0	0	–
N#C/C(C(=O)Nc1ccc(Cl)cc1)=C(/O)c1ccc(Cl)c(Cl)c1	100	100	0	32	–
N#C/C(C(=O)Nc1ccc(F)cc1)=C(/O)c1ccc(C(F)(F)F)cc1	0	100	0	–	Reduction [14]: 0%
Cc1ccc(/C(O)=C(\C#N)C(=O)Nc2ccc(C(F)(F)F)cc2)cc1	0	0	–	–	–
COc1ccc(/C(O)=C(\C#N)C(=O)Nc2ccc(C(F)(F)F)cc2)cc1	0	0	–	–	–
N#C/C(C(=O)Nc1ccc(C(F)(F)F)cc1)=C(/O)c1cccc(Cl)c1	0	0	–	–	–
N#C/C(C(=O)Nc1ccc(Br)cc1)=C(/O)c1ccc(C(F)(F)F)cc1	95	100	0	56	–
N#C/C(C(=O)Nc1ccc(Cl)cc1)=C(/O)c1ccc(Cl)cc1	100	100	30	59	–
N#C/C(C(=O)Nc1ccc(C(F)(F)F)cc1)=C(/O)c1ccccc1C(F)(F)F	0	0	–	–	–
N#C/C(C(=O)Nc1ccc(C(F)(F)F)cc1)=C(O)\C=C\c1ccc(C(F)(F)F)cc1	–	–	–	–	Reduction (Rodentolepis nana [3]): 0%; Reduction [4]: 48%
Cc1cc([N+](=O)[O-])ccc1NC(=O)/C(C#N)=C(\O)c1ccc(C(F)(F)F)cc1	99	97	0	35	Reduction (Ovis aries [5]): 0%; Reduction (Ovis aries [6]): 0%; Reduction (Ovis aries [7]): 0%
N#C/C(C(=O)Nc1ccc(Cl)cc1)=C(/O)c1ccc(C(F)(F)F)cc1	100	100	78	65	–
N#C/C(C(=O)Nc1ccc(C(F)(F)F)cc1)=C(/O)c1cccc(C(F)(F)F)c1	100	89	0	0	–
N#C/C(C(=O)Nc1ccc(C(F)(F)F)cc1)=C(/O)c1ccc(OC(F)(F)F)cc1	100	100	0	86	–
Cc1cc(C#N)ccc1NC(=O)/C(C#N)=C(\O)c1ccc(C(F)(F)F)cc1	100	90	0	0	–
N#C/C(C(=O)Nc1ccc(F)cc1)=C(/O)c1ccc(F)cc1	0	0	–	–	–

SMILES	Reduction (Rodentolepis nana [1]) [%]	Reduction [2] [%]	Reduction (Rodentolepis nana [8]) [%]	Reduction [9] [%]	other results
N#C/C(C(=O)Nc1ccc(C(F)(F)F)cc1)=C(/O)c1cc(Cl)cc(Cl)c1	100	100	0	0	Reduction (Ovis aries [5]): 100%; Reduction (Ovis aries [6]): 0%; Reduction (Ovis aries [7]): 0%
N#C/C(C(=O)Nc1ccc(Cl)cc1)=C(/O)c1ccc(Br)cc1	0	100	0	76	–
N#C/C(C(=O)Nc1ccc(Cl)cc1Cl)=C(/O)c1ccc(C(F)(F)F)cc1	100	89	63	0	–
CN(C(=O)/C(C#N)=C(\O)c1ccc(C(F)(F)F)cc1)c1ccc(C(F)(F)F)cc1	0	100	0	76	–
N#C/C(C(=O)Nc1ccc(C(F)(F)F)cc1)=C(/O)c1ccc([N+](=O)[O-])cc1	–	–	69	0	–
CCN(CC)C(=O)c1ccc(NC(=O)/C(C#N)=C(\O)c2ccc(C(F)(F)F)cc2)cc1	0	0	–	–	–
N#C/C(C(=O)Nc1cccc(C(F)(F)F)c1)=C(/O)c1ccc(C(F)(F)F)cc1	0	0	–	–	–
N#C/C(C(=O)Nc1ccc(C(F)(F)F)cc1)=C(/O)c1ccc(F)cc1	100	100	0	0	–
N#C/C(C(=O)Nc1ccc(Cl)c(Cl)c1)=C(/O)c1ccc(C(F)(F)F)cc1	93	100	0	0	–
N#C/C(C(=O)Nc1ccc(Sc2ccccc2)cc1)=C(/O)c1ccc(C(F)(F)F)cc1	–	–	–	–	Reduction (Rodentolepis nana [3]): 0%; Reduction [4]: 0%
CC(=O)c1ccc(NC(=O)/C(C#N)=C(\O)c2ccc(C(F)(F)F)cc2)cc1	0	0	–	–	–
N#C/C(C(=O)Nc1ccc(C(F)(F)F)cc1)=C(/O)c1ccc(Cl)cc1	–	–	0	53	–
N#C/C(C(=O)Nc1ccc(N=C=S)cc1)=C(/O)c1ccc(C(F)(F)F)cc1	0	80	–	–	–
CS(=O)(=O)c1ccc(NC(=O)/C(C#N)=C(\O)c2ccc(C(F)(F)F)cc2)cc1	0	0	–	–	–
COC(=O)c1ccc(NC(=O)/C(C#N)=C(\O)c2ccc(C(F)(F)F)cc2)cc1	0	0	–	–	–
N#C/C(C(=O)Nc1ccc(Br)cc1)=C(/O)c1ccc(Cl)cc1	0	100	0	47	–
N#C/C(C(=O)Nc1ccc(C(F)(F)F)cc1)=C(/O)c1ccc(C#N)cc1	78	28	–	–	–
N#C/C(C(=O)Nc1ccc(C(F)(F)F)cc1)=C(/O)c1ccc(Cl)cc1Cl	–	–	52	32	–
N#C/C(C(=O)Nc1ccc(C(F)(F)F)cc1)=C(/O)c1ccc(Oc2ccc(Cl)cc2)cc1	0	30	–	–	–
N#C/C(C(=O)Nc1ccc(C#N)cc1)=C(/O)c1ccc(C(F)(F)F)cc1	100	100	0	43	Reduction (Ovis aries [5]): 87%; Reduction (Ovis aries [6]): 7%; Reduction (Ovis aries [7]): 26%
N#C/C(C(=O)Nc1ccc(Sc2ccc(Cl)cc2)cc1)=C(/O)c1ccc(C(F)(F)F)cc1	0	0	–	–	Reduction (Rodentolepis nana [3]): 33%; Reduction [4]: 94%
N#C/C(C(=O)Nc1ccc(Cl)c(Cl)c1)=C(/O)c1ccc(Cl)c(Cl)c1	0	0	–	–	Reduction (Ovis aries [5]): 100%; Reduction (Ovis aries [6]): 0%; Reduction (Ovis aries [7]): 0%
N#C/C(C(=O)Nc1ccc(C(F)(F)F)cc1)=C(/O)c1ccc(S(=O)(=O)c2ccccc2)cc1	0	0	–	–	–
N#C/C(C(=O)Nc1ccc(I)cc1)=C(/O)c1ccc(C(F)(F)F)cc1	0	100	0	0	–
N#C/C(C(=O)Nc1ccccc1)=C(/O)c1ccc(C(F)(F)F)cc1	–	–	–	–	Reduction (Rodentolepis nana [10]): 100%; Reduction [11]: 32%
